Laboratory results published in ChEMBL document CHEMBL1148606 (J Med Chem, 2006).

Assays:
Format in all cases: cell-based
Adenosine receptor A3 = target: T1, Adenosine receptor A3 (Homo sapiens, UniProt P0DMS8); test: Displacement of [125I]AB-MECA from human adenosine A3 receptor transfected in CHO cells
T1 sequence (P0DMS8 whole entry): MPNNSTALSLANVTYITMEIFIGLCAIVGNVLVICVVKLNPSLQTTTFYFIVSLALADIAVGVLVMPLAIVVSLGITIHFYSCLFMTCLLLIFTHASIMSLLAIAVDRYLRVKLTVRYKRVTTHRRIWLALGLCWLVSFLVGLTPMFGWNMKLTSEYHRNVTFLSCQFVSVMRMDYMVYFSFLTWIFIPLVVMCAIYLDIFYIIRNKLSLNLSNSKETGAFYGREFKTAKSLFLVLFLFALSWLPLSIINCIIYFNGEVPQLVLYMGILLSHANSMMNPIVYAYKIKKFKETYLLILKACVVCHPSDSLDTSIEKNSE

Adenosine receptor A2a [1] = target: T2, Adenosine receptor A2a (Homo sapiens, UniProt P29274); test: Inhibition of [3H]CGS-21680 binding to human adenosine A2A receptor transfected in HEK293 cells at 10 uM
T2 sequence (P29274 whole entry): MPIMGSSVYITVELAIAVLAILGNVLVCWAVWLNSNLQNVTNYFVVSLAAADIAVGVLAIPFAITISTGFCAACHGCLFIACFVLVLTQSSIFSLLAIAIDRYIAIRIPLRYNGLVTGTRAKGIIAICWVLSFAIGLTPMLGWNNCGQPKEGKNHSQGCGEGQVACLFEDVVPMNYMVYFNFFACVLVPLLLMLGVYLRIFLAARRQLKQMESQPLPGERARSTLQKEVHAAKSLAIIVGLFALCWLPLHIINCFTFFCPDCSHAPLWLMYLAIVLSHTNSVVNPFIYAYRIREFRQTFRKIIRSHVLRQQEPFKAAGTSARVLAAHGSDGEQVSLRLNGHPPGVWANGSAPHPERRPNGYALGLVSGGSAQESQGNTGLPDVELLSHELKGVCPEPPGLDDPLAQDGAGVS

[2] = target: T3, Adenosine receptor A1 (Homo sapiens) (UniProt P30542); test: Inhibition of [3H]R-PIA binding to human adenosine A1 receptor transfected in CHO cells at 10 uM
T3 sequence (whole entry): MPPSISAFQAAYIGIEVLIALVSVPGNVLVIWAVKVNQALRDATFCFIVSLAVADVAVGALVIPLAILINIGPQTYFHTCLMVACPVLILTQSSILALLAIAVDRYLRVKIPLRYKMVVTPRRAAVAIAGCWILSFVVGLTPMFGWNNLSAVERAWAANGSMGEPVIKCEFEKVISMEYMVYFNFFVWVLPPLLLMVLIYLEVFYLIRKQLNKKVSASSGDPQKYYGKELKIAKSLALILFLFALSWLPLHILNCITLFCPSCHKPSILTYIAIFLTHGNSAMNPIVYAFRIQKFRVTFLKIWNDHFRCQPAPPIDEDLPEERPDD

Adenosine receptor A2a [3] = target: T2, Adenosine receptor A2a; test: Displacement of [3H]CGS-21680 from human adenosine A2A receptor transfected in HEK293 cells
How it was run: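 Membranes (20 µg/tube) from HEK-293 cells stably expressing human A2A receptor, incubated with 15 nM [3H]CGS21680 at 25 °C for 60 min in 50 mM Tris·HCl pH 7.4 with 10 mM MgCl2. Nonspecific binding defined with 10 µM NECA. Terminated by filtration through GF/B filters.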

Adenosine receptor A1 = target: T4, Adenosine receptor A1 (Homo sapiens, UniProt P30542); test: Displacement of [3H]R-PIA from human adenosine A1 receptor transfected in CHO cells
T4 sequence (P30542 whole entry): T3 sequence (whole entry)
How it was run: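 Membranes (40 µg/tube) from CHO cells stably expressing human A1 receptor were incubated with 2 nM [3H]R-PIA at 25 °C for 60 min in 50 mM Tris·HCl pH 7.4 containing 10 mM MgCl2. Nonspecific binding defined with 10 µM CPA. Terminated by filtration through GF/B filters.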

Compound | Ki (Adenosine receptor A3) | inhibition (Adenosine receptor A2a [1]) | inhibition [2] | Ki (Adenosine receptor A2a [3]) | Ki (Adenosine receptor A1)
CNc1nc(Cl)nc2c1ncn2[C@@H]1S[C@H](C(=O)NCc2cccc(F)c2)[C@@H](O)[C@H]1O | 17.4 nM | 41% | 67% |  | 
CNC(=O)[C@H]1S[C@@H](n2cnc3c(NCc4ccccc4C)nc(Cl)nc32)[C@H](O)[C@@H]1O | 2.18 nM |  |  | 1320 nM | 507 nM
Cc1ccccc1CNc1nc(Cl)nc2c1ncn2[C@@H]1S[C@H](C(=O)N(C)C)[C@@H](O)[C@H]1O | 632 nM | 22.5% | 0% |  | 
CNc1nc(Cl)nc2c1ncn2[C@@H]1S[C@H](C(=O)NCC2CC2)[C@@H](O)[C@H]1O | 1.1 nM | 44% |  |  | 638 nM
CNc1nc(Cl)nc2c1ncn2[C@@H]1S[C@H](C(=O)N2CCC(Cc3ccccc3)CC2)[C@@H](O)[C@H]1O | 3500 nM | 6% | 10% |  | 
CCNC(=O)[C@H]1S[C@@H](n2cnc3c(NC4CC4)nc(Cl)nc32)[C@H](O)[C@@H]1O | 0.67 nM |  |  | 604 nM | 3.2 nM
O=C(NCC1CC1)[C@H]1S[C@@H](n2cnc3c(NCc4cccc(I)c4)nc(Cl)nc32)[C@H](O)[C@@H]1O | 3.64 nM |  |  | 2220 nM | 1720 nM
CCNC(=O)[C@H]1S[C@@H](n2cnc3c(NC4CCCC4)nc(Cl)nc32)[C@H](O)[C@@H]1O |  |  |  | 149 nM | 2 nM

The remaining lines, values ahead:

Ki (Adenosine receptor A3) | inhibition (Adenosine receptor A2a [1]) | inhibition [2] | Ki (Adenosine receptor A2a [3]) | Ki (Adenosine receptor A1) | Compound
510 nM | 4% | 18% |  |  | O=C([C@H]1S[C@@H](n2cnc3c(NCc4cccc(I)c4)nc(Cl)nc32)[C@H](O)[C@@H]1O)N1CCOCC1
29.7 nM |  |  | 3890 nM | 1980 nM | Cc1ccccc1CNc1nc(Cl)nc2c1ncn2[C@@H]1S[C@H](C(=O)NCC2CC2)[C@@H](O)[C@H]1O
4.27 nM |  |  | 921 nM | 13.9 nM | CNC(=O)[C@H]1S[C@@H](n2cnc3c(NC4CCCC4)nc(Cl)nc32)[C@H](O)[C@@H]1O
2.24 nM |  |  | 4890 nM | 37.3 nM | CNC(=O)[C@H]1S[C@@H](n2cnc3c(NC4CC4)nc(Cl)nc32)[C@H](O)[C@@H]1O
27.8 nM |  |  | 202 nM | 76.7 nM | Cc1ccccc1CNc1nc(Cl)nc2c1ncn2[C@@H]1S[C@H](C(=O)NC2CC2)[C@@H](O)[C@H]1O
7670 nM | 17% | 4% |  |  | Cc1ccccc1CNc1nc(Cl)nc2c1ncn2[C@@H]1S[C@H](C(=O)N2CCOCC2)[C@@H](O)[C@H]1O
308 nM | 28% |  |  | 1710 nM | O=C(NCc1cccc(Cl)c1)[C@H]1S[C@@H](n2cnc3c(NCc4cccc(I)c4)nc(Cl)nc32)[C@H](O)[C@@H]1O
433 nM | 11% | 20% |  |  | O=C(NCCc1ccccc1)[C@H]1S[C@@H](n2cnc3c(NCc4cccc(I)c4)nc(Cl)nc32)[C@H](O)[C@@H]1O
1440 nM | 12% | 24% |  |  | O=C([C@H]1S[C@@H](n2cnc3c(NCc4cccc(I)c4)nc(Cl)nc32)[C@H](O)[C@@H]1O)N1CCN(c2ccc(F)cc2)CC1
4020 nM | 33% | 32% |  |  | O=C([C@H]1S[C@@H](n2cnc3c(NC4CC4)nc(Cl)nc32)[C@H](O)[C@@H]1O)N1CCC(Cc2ccccc2)CC1
4440 nM | 11% | 25% |  |  | O=C([C@H]1S[C@@H](n2cnc3c(NC4CC4)nc(Cl)nc32)[C@H](O)[C@@H]1O)N1CCOCC1
